Active and inactive are the calls of the source.
Legend:
[1] = system: PC-12; test: Inhibition of SOD1 G93A mutant protein aggregation-mediated cytotoxicity in rat PC12 cells expressing yellow fluorescent protein assessed as increase in cell viability relative to radicicol; type: cell-based; set-up: concentration or dose not given beside the values
Outline: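 PC12 cells expressing G93A SOD1-YFP; MG132 proteasome inhibition induces cytotoxic mutant SOD1 aggregates. Cell survival measured as protection read-out; efficacy expressed relative to radicicol positive control.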

[2] = Inhibition of SOD1 G93A mutant protein aggregation-mediated cytotoxicity in rat PC12 cells expressing yellow fluorescent protein assessed as increase in cell viability; type: cell-based; details: PC-12
[3] = Ratio of drug level in brain to plasma in mutant SOD1 G93A transgenic mouse at 50 mg/kg, ip after 4 hrs; type: ADME, organism-based; set-up: dose 50 mg/kg, route intraperitoneal; details: read-out: BPR
Outline: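 Single i.p. bolus of 50 mg/kg in G93A SOD1 transgenic mice (18 animals). Blood and brain sampled at 0–24 h, snap-frozen in liquid nitrogen and stored at −80 °C. Brain and plasma concentrations were compared at 4 h, within the plasma plateau.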

[4] = Volume of distribution at steady state in Sprague-Dawley rat at 1 mg/kg, iv; type: ADME, organism-based; set-up: dose 1 mg/kg, route intravenous; details: in vivo, read-out: Vdss
[5] = Half life in Sprague-Dawley rat at 1 mg/kg, po; type: ADME, organism-based; set-up: dose 1 mg/kg, route oral; details: in vivo
[6] = AUClast in Sprague-Dawley rat at 1 mg/kg, po; type: ADME, organism-based; set-up: time 0 - last, dose 1 mg/kg, route oral; details: plasma
[7] = system: Cerebral cortex neuron; test: Cytoprotective activity against MG132-induced cytotoxicity in rat primary cortical neurons cells assessed as cell viability at 100 uM pre-treated for 24 hrs before MG132-induction measured after 48 hrs by Calcein-AM-based fluorimetry; type: functional
Outline: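 Neurons from E18 rat cortex (Sprague-Dawley or Fischer 344), papain-dissociated, plated at 20,000 cells/well on poly-D-lysine, cultured 5 days in Neurobasal/B27 (~90% neurons). Six-point series from 100 μM top in roughly one-third steps, 24 h pre-incubation, then MG132 100 nM final. Viability read 48 h later by Calcein-AM (1 μM, 20 min, RT) fluorescence. Active if ≥5 SD above MG132 controls.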

[8] = system: Rattus norvegicus; test: Dose normalised AUC in Sprague-Dawley rat at 1 mg/kg, iv; type: ADME, organism-based; set-up: dose 1 mg/kg, route intravenous; details: in vivo
[9] = system: PC-12; test: Cytoprotective activity against MG132-induced cytotoxicity in rat PC12 cells assessed as cell viability at 100 uM pre-treated for 24 hrs before MG132-induction measured after 48 hrs by Calcein-AM-based fluorimetry; type: functional
[10] = Cmax in Sprague-Dawley rat at 1 mg/kg, po; type: ADME, organism-based; set-up: dose 1 mg/kg, route oral; details: in vivo
[11] = system: SH-SY5Y; test: Cytoprotective activity against MG132-induced cytotoxicity in human SH-SY5Y cells assessed as cell viability at 100 uM pre-treated for 24 hrs before MG132-induction measured after 48 hrs by Calcein-AM-based fluorimetry; type: functional
[12] = system: Caco-2; test: Apparent permeability from basolateral to apical side of human Caco2 cells at 50 uM after 2 hrs […]; type: ADME, cell-based; details: caco-2, 2 h
Outline: (§1)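 Caco-2 monolayers on collagen-coated inserts, differentiated 3 weeks. The compound is dosed at 50 μM in HEPES/HBSS/glucose buffer, apical pH 6.5 and basolateral pH 7.4. For A→B, compound and 100 μM Lucifer yellow go apical. For B→A, compound goes basolateral with Lucifer yellow apical. Incubation is 2 h. Lucifer yellow fluorescence checks monolayer integrity (<1% transport). Papp = (dQ/dt)/(c0·A), in 10−6 cm/s.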

[13] = system: Rattus norvegicus; test: Dose normalised AUC in Sprague-Dawley rat at 1 mg/kg, po; type: ADME, organism-based; set-up: dose 1 mg/kg, route oral; details: in vivo
[14] = Half life in Sprague-Dawley rat at 1 mg/kg, iv; type: ADME, organism-based; set-up: dose 1 mg/kg, route intravenous; details: in vivo
[15] = system: HEK293; test: Cytoprotective activity against MG132-induced cytotoxicity in human HEK293 cells assessed as cell viability at 100 uM pre-treated for 24 hrs before MG132-induction measured after 48 hrs by Calcein-AM-based fluorimetry; type: functional
[16] = Toxicity in mouse administered as ip starting at 5 mg/kg and doubling the compound bid each day; type: organism-based; set-up: dose 5 mg/kg, route intraperitoneal; details: in vivo
Outline: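 Maximum tolerated dose in mice by intraperitoneal injection. Dosing began at 5 mg/kg and was doubled b.i.d. each day, given once in the morning and once mid-afternoon.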

[17] = Clearance in Sprague-Dawley rat at 1 mg/kg, iv; type: ADME, organism-based; set-up: dose 1 mg/kg, route intravenous; details: in vivo
[18] = target: hERG (KCNH2) (Homo sapiens, UniProt Q12809); test: Inhibition of human ERG expressed in HEK293 cells at 10 uM; type: cell-based; details: HEK293 cells expressing hERG
[19] = system: Liver; test: Half life in mouse liver microsomes at 5 uM by LC-MS/MS analysis; type: ADME, Microsome
Outline: (§2)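 Incubation at 37 °C, in duplicate, with human or mouse liver microsomes (0.275 mg/mL protein) in 100 mM potassium phosphate pH 7.4 with 2 mM NADPH and 3 mM MgCl2. A minus-NADPH control was run. Samples were taken at 15 s and at 10, 20, 40 and 60 min, quenched in acidified acetonitrile with internal standard, and parent was quantified by LC-MS/MS. T1/2 = ln2/k from an exponential fit.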

[20] = system: Caco-2; test: Apparent permeability from apical to basolateral side of human Caco2 cells at 50 uM after 2 hrs […]; type: ADME, cell-based; details: caco-2, 2 h; outline: as §1
[21] = AUClast in Sprague-Dawley rat at 1 mg/kg, iv; type: ADME, organism-based; set-up: time 0 - last, dose 1 mg/kg, route intravenous; details: plasma
[22] = system: Liver microsomes; test: Half life in human liver microsomes at 5 uM by LC-MS/MS analysis; type: ADME, Microsome; outline: as §2
[23] = Oral bioavailability in Sprague-Dawley rat at 1 mg/kg; type: ADME, organism-based; details: in vivo
[24] = Solubility of the compound in phosphate buffer saline after 1 hrs by spectrophotometry; type: physicochemical; details: phosphate buffered saline
Outline: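 DMSO stocks at 100× final (threefold serial dilutions) diluted into PBS and held 1 h at room temperature. Precipitate checked visually and by absorbance at 450 nm. The solubility limit was taken as the highest concentration not cloudy and with absorbance not above background.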

[25] = in vivo; details: Sprague-Dawley, rat, po, 1 mg/kg
[26] = system: HeLa; test: Cytoprotective activity against MG132-induced cytotoxicity in human HeLa cells assessed as cell viability at 100 uM pre-treated for 24 hrs before MG132-induction measured after 48 hrs by Calcein-AM-based fluorimetry; type: functional
[27] = system: Caco-2; test: Efflux ratio of permeability from basolateral to apical over apical to basolateral side in human Caco2 cells at 50 uM after 2 hrs […]; type: ADME, cell-based; details: caco-2, 2 h
Outline: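 Caco-2 monolayers were grown for three weeks on collagen-coated inserts and fed every 2 days. The transport buffer was 10 mM HEPES with 1.98 g/L glucose in HBSS, pH 6.5 apical and pH 7.4 basolateral. Compound was added at 50 μM on the donor side, with 100 μM Lucifer yellow apically, for 2 h. Compound was quantified by LC-MS/MS; Lucifer yellow fluorescence checked monolayer integrity. Papp = (dQ/dt)/(c0·A); ratio taken as B→A over A→B.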

[28] = system: Plasma; test: Half life in mouse plasma at 5 uM by LC-MS/MS analysis; type: ADME, cell-free
Outline: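 Mouse plasma incubation at 37 °C in duplicate alongside a PBS control, with warfarin and diltiazem as controls. Time points at 15 s and 10, 20, 40 and 60 min; samples precipitated with acetonitrile containing internal standard, then LC-MS/MS. Plasma/PBS response ratio gave % remaining, fitted first-order for half-life.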

hERG (KCNH2), sequence (Q12809 whole entry): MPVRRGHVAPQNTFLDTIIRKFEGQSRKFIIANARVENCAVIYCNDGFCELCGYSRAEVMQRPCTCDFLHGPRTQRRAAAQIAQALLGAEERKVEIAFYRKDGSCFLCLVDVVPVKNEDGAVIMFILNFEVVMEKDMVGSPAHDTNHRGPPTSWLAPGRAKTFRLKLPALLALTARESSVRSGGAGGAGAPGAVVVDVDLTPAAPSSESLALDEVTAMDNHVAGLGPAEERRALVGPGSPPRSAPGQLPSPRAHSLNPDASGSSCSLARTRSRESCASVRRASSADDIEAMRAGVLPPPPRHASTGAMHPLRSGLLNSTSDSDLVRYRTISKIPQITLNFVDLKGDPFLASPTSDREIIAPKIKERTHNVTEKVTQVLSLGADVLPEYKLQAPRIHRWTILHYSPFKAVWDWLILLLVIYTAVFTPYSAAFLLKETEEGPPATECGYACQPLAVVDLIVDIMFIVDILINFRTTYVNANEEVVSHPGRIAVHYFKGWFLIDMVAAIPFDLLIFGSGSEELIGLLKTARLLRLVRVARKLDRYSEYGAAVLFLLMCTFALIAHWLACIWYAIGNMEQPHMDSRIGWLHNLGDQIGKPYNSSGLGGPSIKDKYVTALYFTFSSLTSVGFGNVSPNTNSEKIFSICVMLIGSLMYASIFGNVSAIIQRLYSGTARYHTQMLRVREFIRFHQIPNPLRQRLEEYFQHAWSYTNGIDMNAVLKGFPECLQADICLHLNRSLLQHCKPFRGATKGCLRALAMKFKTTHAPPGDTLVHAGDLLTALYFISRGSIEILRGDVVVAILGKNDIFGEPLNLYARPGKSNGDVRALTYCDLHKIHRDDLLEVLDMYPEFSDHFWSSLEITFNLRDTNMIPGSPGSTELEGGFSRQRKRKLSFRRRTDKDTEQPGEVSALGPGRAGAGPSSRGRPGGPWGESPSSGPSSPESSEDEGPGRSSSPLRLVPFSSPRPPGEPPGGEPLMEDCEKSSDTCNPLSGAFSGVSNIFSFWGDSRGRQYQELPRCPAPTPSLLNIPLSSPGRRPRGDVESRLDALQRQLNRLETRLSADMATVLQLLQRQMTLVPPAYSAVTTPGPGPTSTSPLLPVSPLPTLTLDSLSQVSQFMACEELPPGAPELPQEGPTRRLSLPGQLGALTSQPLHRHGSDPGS

## O=C1CC(=O)CC(c2cc(C(F)(F)F)cc(C(F)(F)F)c2)C1
[1]
  Efficacy: 100%
[2]
  EC50: 700 nM
[3]
  Kp at 4 h: 0.86
[4]
  Vd: 1.5 L/kg
[5]
  half-life: 3.2 h
[6]
  AUC(0-t): 1760 ng·h/mL
[7]
  Activity: inactive
[8]
  AUC/dose: 1996 ng·h/mL
[9]
  Activity: Active
[10]
  Cmax: 468 ng/mL
[11]
  Activity: inactive
[12]
  Papp: 5.7 cm'-6/s
[13]
  AUC/dose: 1774 ng·h/mL
[14]
  half-life: 3.7 h
[15]
  Activity: inactive
[16]
  MTD: 80 mg/kg
[17]
  clearance: 8.4 mL/min/kg
[18]
  inhibition at 10 µM: 7.8%
[19]
  t1/2: >= 180 min
[20]
  Papp: 38 cm'-6/s
[21]
  AUC(0-t): 1980 ng·h/mL
[22]
  t1/2: >= 180 min
[23]
  bioavailability: 89%
[24]
  solubility at 1 h: ≥ 500 µM
[25]
  Tmax: 0.5 h
[26]
  Activity: inactive

## CC(Oc1cc(C(F)(F)F)cc(C(F)(F)F)c1)C1CC(=O)CC(=O)C1 (racemic)
[1]
  Efficacy: 100%
[2]
  EC50: 700 nM
[12]
  Papp: 3.1 cm'-6/s
[27]
  Ratio: 0.1
[28]
  t1/2: > 1 h
[19]
  t1/2: 0.75 h
[20]
  Papp: 24.8 cm'-6/s
[22]
  t1/2: 1.18 h

From ChEMBL document CHEMBL1938301, “Cyclohexane 1,3-diones and their inhibition of mutant SOD1-dependent protein aggregation and toxicity in PC12 cells” (Bioorg Med Chem, 2012)
